Assay results as given in ChEMBL document CHEMBL1129507, “Betulinic acid derivatives: a new class of human immunodeficiency virus type 1 specific inhibitors with a new mode of action” (J Med Chem, 1996).
pIC50: −log10 of the molar value.

Key:
[1] = tested on: MT4; assay: Ability to inhibit the cytopathic effect induced by HIV-1 infection in MT-4 cells; assay type: functional, cell-based; details: Homo sapiens
Outline: (§1)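 MT-4 cells infected with HIV-1 strain IIIB/LAI. Protection from virus-induced cytopathogenicity measured by the MTT method. IC50 is the concentration giving 50% protection, mean of at least two experiments.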

[2] = tested on: CCRF-CEM; assay: Ability to inhibit the cytopathic effect induced by HIV-1 infection in CEM T-lymphoblastoid tumor cell line; assay type: functional, cell-based; details: Homo sapiens
Outline: (§2)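 CEM 4 cells in RPMI 1640 with 10% heat-inactivated FCS, penicillin, streptomycin, glutamine and polybrene (2 µg/mL), 37 °C, 5% CO2. Compound dilutions or PBS preincubated with cells for 1 h, then infected with HIV-1 IIIB/LAI (100-200 CCID50) and cultured ≥5 days. Mock-infected parallel cultures for cytotoxicity. Absorbance read at 540 nm; IC50 for 50% protection against cytopathogenicity, mean of ≥2 experiments.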

[3] = tested on: CCRF-CEM; assay: Ability to inhibit the cytopathic effect induced by HIV-1 infection in CEM T-lymphoblastoid tumor cell line; NA=not active.; assay type: functional, cell-based, Homo sapiens; outline: as §2
[4] = tested on: MT4; assay: Ability to inhibit the cytopathic effect induced by HIV-1 infection in MT-4 cells; NA=not active.; assay type: functional, cell-based, Homo sapiens; outline: as §1

| pIC50 [2] | IC50 [3] | Compound | pIC50 [1] | IC50 [4] |
| --- | --- | --- | --- | --- |
|  | Not Active | C=C(C)[C@@H]1CC[C@]2(C(=O)N(C)CCCCCCCCCCC(=O)O)CC[C@]3(C)[C@H](CCC4[C@@]5(C)CC[C@H](O)C(C)(C)[C@@H]5CC[C@]43C)[C@@H]12 (stereo partly specified) |  | Not Active |
|  | Not Active | C=C(C)[C@@H]1CC[C@]2(CNCCCCCCCCCCC(=O)O)CC[C@]3(C)[C@H](CCC4[C@@]5(C)CC[C@H](O)C(C)(C)[C@@H]5CC[C@]43C)[C@@H]12 (stereo partly specified) |  |  |
| 5.90 |  | C=C(CNC(C)=O)[C@@H]1CC[C@]2(C(=O)NCCCCCCCCCCC(=O)O)CC[C@]3(C)[C@H](CCC4[C@@]5(C)CC[C@H](O)C(C)(C)[C@@H]5CC[C@]43C)[C@@H]12 (stereo partly specified) | 6.59 |  |
|  | Not Active | C=C(C)[C@@H]1CC[C@]2(NC(=O)CCCCCCCCCCC(=O)O)CC[C@]3(C)[C@H](CCC4[C@@]5(C)CC[C@H](O)C(C)(C)[C@@H]5CC[C@]43C)[C@@H]12 (stereo partly specified) |  | Not Active |
| 6.00 |  | C=C(CN1CCCC1)[C@@H]1CC[C@]2(C(=O)NCCCCCCCCCCC(=O)O)CC[C@]3(C)[C@H](CCC4[C@@]5(C)CC[C@H](O)C(C)(C)[C@@H]5CC[C@]43C)[C@@H]12 (stereo partly specified) | 6.38 |  |
| 5.24 |  | C=C(CNCCO)[C@@H]1CC[C@]2(C(=O)NCCCCCCCCCCC(=O)O)CC[C@]3(C)[C@H](CCC4[C@@]5(C)CC[C@H](O)C(C)(C)[C@@H]5CC[C@]43C)[C@@H]12 (stereo partly specified) | 5.70 |  |
| 5.52 |  | C=C(C)[C@@H]1CC[C@]2(C(=O)NCCCCCCCCCCC(=O)O)CC[C@]3(C)[C@H](CCC4[C@@]5(C)CC[C@@H](O)C(C)(C)[C@@H]5CC[C@]43C)[C@@H]12 (stereo partly specified) | 5.60 |  |
|  | Not Active | C=C(C)[C@@H]1CC[C@]2(C(=O)NCCCCCCCCCCC(=O)O)CC[C@]3(C)C(CCC4[C@@]5(C)CC(O)C(O)C(C)(C)C5CC[C@]43C)C12 (stereo partly specified) |  |  |
| 5.82 |  | CC(C)[C@@H]1CC[C@]2(C(=O)NCCCCCCCCCCC(=O)O)CC[C@]3(C)C(CC[C@@H]4[C@@]5(C)CCC(O)C(C)(C)C5CC[C@]43C)C12 (stereo partly specified) | 6.24 |  |
| 5.52 |  | C=C(C)[C@@H]1CC[C@]2(C(=O)NCCCCCCCCCCC(=O)O)CC[C@]3(C)C(CC[C@@H]4[C@@]5(C)C=C(O)C(=O)C(C)(C)C5CC[C@]43C)C12 (stereo partly specified) |  |  |
|  | Not Active | C=C(C)[C@@H]1CC[C@]2(C(=O)NCCCCCCCCCCC(=O)O)CC[C@]3(C)[C@H](CCC4[C@@]5(C)CCCC(C)(C)[C@@H]5CC[C@]43C)[C@@H]12 (stereo partly specified) |  |  |
| 6.70 |  | C=C(CO)[C@@H]1CC[C@]2(C(=O)NCCCCCCCCCCC(=O)O)CC[C@]3(C)[C@H](CCC4[C@@]5(C)CC[C@H](O)C(C)(C)[C@@H]5CC[C@]43C)[C@@H]12 (stereo partly specified) | 6.42 |  |
| 5.70 |  | C=C(CSc1ccc(F)cc1)[C@@H]1CC[C@]2(C(=O)NCCCCCCCCCCC(=O)O)CC[C@]3(C)[C@H](CCC4[C@@]5(C)CC[C@H](O)C(C)(C)[C@@H]5CC[C@]43C)[C@@H]12 (stereo partly specified) | 5.86 |  |
| 5.92 |  | C=C(C)[C@@H]1CC[C@]2(C(=O)NCCCCCCCCCCC(=O)O)CC[C@]3(C)[C@H](CCC4[C@@]5(C)CCC(=O)C(C)(C)[C@@H]5CC[C@]43C)[C@@H]12 (stereo partly specified) | 6.48 |  |

More lines, now with the values behind:

| Compound | pIC50 [2] | IC50 [3] | pIC50 [1] | IC50 [4] |
| --- | --- | --- | --- | --- |
| C=C(CSCCN(CC)CC)[C@@H]1CC[C@]2(C(=O)NCCCCCCCCCCC(=O)O)CC[C@]3(C)[C@H](CCC4[C@@]5(C)CC[C@H](O)C(C)(C)[C@@H]5CC[C@]43C)[C@@H]12 (stereo partly specified) | 6.00 |  | 6.20 |  |
| C=C(CSCC(=O)O)[C@@H]1CC[C@]2(C(=O)NCCCCCCCCCCC(=O)O)CC[C@]3(C)[C@H](CCC4[C@@]5(C)CC[C@H](O)C(C)(C)[C@@H]5CC[C@]43C)[C@@H]12 (stereo partly specified) |  | Not Active | 5.79 |  |
| C=C(C)[C@@H]1CC[C@]2(C(=O)OCCCCCCCCCCC(=O)O)CC[C@]3(C)[C@H](CCC4[C@@]5(C)CC[C@H](O)C(C)(C)[C@@H]5CC[C@]43C)[C@@H]12 (stereo partly specified) |  | Not Active |  | Not Active |
| C=C(C)[C@@H]1CC[C@]2(NC(=O)NCCCCCCCCCC(=O)O)CC[C@]3(C)[C@H](CCC4[C@@]5(C)CC[C@H](O)C(C)(C)[C@@H]5CC[C@]43C)[C@@H]12 (stereo partly specified) |  | Not Active |  | Not Active |
| CC1(C)C(O)CC[C@@]2(C)C1CC[C@]1(C)C2CCC2C3[C@H](C(=O)O)CC[C@]3(C(=O)NCCCCCCCCCCC(=O)O)CC[C@]21C (stereo partly specified) | 4.30 |  | 5.05 |  |
| CC(=O)[C@@H]1CC[C@]2(C(=O)NCCCCCCCCCCC(=O)O)CC[C@]3(C)C(CCC4[C@@]5(C)CCC(O)C(C)(C)C5CC[C@]43C)C12 (stereo partly specified) | 4.92 |  |  |  |
| C=C(C)[C@@H]1CC[C@]2(C(=O)NCCCCCCCCCCC(=O)O)CC[C@]3(C)[C@H](CCC4[C@@]5(C)CC[C@H](OC)C(C)(C)[C@@H]5CC[C@]43C)[C@@H]12 (stereo partly specified) |  | Not Active |  | Not Active |
| C=C(CNCC(=O)O)[C@@H]1CC[C@]2(C(=O)NCCCCCCCCCCC(=O)O)CC[C@]3(C)[C@H](CCC4[C@@]5(C)CC[C@H](O)C(C)(C)[C@@H]5CC[C@]43C)[C@@H]12 (stereo partly specified) |  | Not Active |  |  |
| C=C(C)[C@@H]1CC[C@]2(C(=O)NCCCCCCCCCCC(=O)O)CC[C@]3(C)C(CC[C@@H]4[C@@]5(C)CC=CC(C)(C)C5CC[C@]43C)C12 (stereo partly specified) | 5.74 |  | 5.59 |  |
| C=C(C)[C@@H]1CC[C@]2(C(=O)NCCCCCCCCCCC(=O)O)CC[C@]3(C)[C@H](CCC4[C@@]5(C)CC[C@H](N)C(C)(C)[C@@H]5CC[C@]43C)[C@@H]12 (stereo partly specified) |  | Not Active |  |  |
| C=C(C)[C@@H]1CC[C@]2(C(=O)NCCCCCCCCCCC(=O)O)CC[C@]3(C)[C@H](CCC4[C@@]5(C)CC[C@H](O)C(C)(C)[C@@H]5CC[C@]43C)[C@@H]12 (stereo partly specified) | 6.64 |  | 6.36 |  |
| C=C(CSCCO)[C@@H]1CC[C@]2(C(=O)NCCCCCCCCCCC(=O)O)CC[C@]3(C)[C@H](CCC4[C@@]5(C)CC[C@H](O)C(C)(C)[C@@H]5CC[C@]43C)[C@@H]12 (stereo partly specified) | 6.54 |  | 6.57 |  |
| C=C(CN)[C@@H]1CC[C@]2(C(=O)NCCCCCCCCCCC(=O)O)CC[C@]3(C)[C@H](CCC4[C@@]5(C)CC[C@H](O)C(C)(C)[C@@H]5CC[C@]43C)[C@@H]12 (stereo partly specified) |  | Not Active |  |  |
